In ChEMBL document CHEMBL4513216, “Probing the Open Global Health Chemical Diversity Library for Multistage-Active Starting Points for Next-Generation Antimalarials” (ACS Infect Dis, 2020):

Assay: Toxicity liver stage against HepG2, at 10uM
Assay type: cell-based
Design: test concentration 10 uM, cell line HepG2-A16-CD81EGFP
Conditions: human, HepG2-A16-CD81EGFP cells; read-out: INHIBITION
In short: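 Uninfected HepG2-A16-CD81EGFP cells, 3 × 10^3 per well, 1536-well, plated on prespotted compound at 10 μM final, parasite-free screening media added to match infected plates; puromycin 10 μM positive, DMSO 0.5% negative; run in parallel with 48 h PbLuc assay at 37 °C, 5% CO2; viability by CellTiter-Glo luminescence, normalized to controls.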

Row | Compound | cytotoxicity at 10 µM [%]
1 | CCN(CCO)C[C@@H]1CN(c2cc(C(F)(F)F)cc(C)n2)C[C@@H]1CO | -1.7
2 | Cn1ccnc1C1CCCN(C(=O)c2cc(F)cc(F)c2)C1 (stereo not drawn) | 18.4
3 | COc1nn(C)c2c1CCCN(C(=O)c1cscn1)C2 | -97.2
4 | NCCc1cccc(CN2CCN(c3cccc(Cl)c3)C(=O)C2)c1 | -5.29
5 | O[C@@H]1CN(Cc2cc(Cl)cc3cccnc23)C[C@@H]1O | 0.342
6 | CN(C)Cc1nnc(C2CCN(c3ncccc3Cl)CC2)n1C1CC1 | -2.57
7 | Cc1nn(C)c(C)c1CNC1CCOc2ccccc21 (stereo not drawn) | 7.75
8 | CN(C)c1ncc2c(n1)C1(CCN(Cc3ccccc3)C1)COC2 (stereo not drawn) | -5.07
9 | Cc1nc(C)n(C2CCCN(C(=O)c3ccccc3C)C2)n1 (stereo not drawn) | 1.59
10 | Cc1ccc2cc(C(=O)N3CCN(C(=O)N(C)C)CC3)ccc2n1 | -52.1
11 | Cc1nnc(NC(=O)C(C)n2ncc(Br)c2C)s1 (stereo not drawn) | 1.81
12 | O=C(Nc1ccccc1OCC1CCCCO1)c1ccc(O)nc1 (stereo not drawn) | 5.41
13 | COCC(=O)NCc1cc(=O)n2c(n1)CN(Cc1ccoc1)CCC2 | -124
14 | CCN(CC)CCCNC(=O)C(C)n1cc(Br)cn1 (stereo not drawn) | -3.33
15 | Cc1ccc(C)c(-c2csc(N)c2C#N)c1 | 5.47
16 | Cn1nc2c(cc1=O)CN(CC(=O)Nc1ccc(Cl)cn1)CC2 | 0.874
17 | Cc1occc1C(=O)N1CCC2(CC1)CN(Cc1nccs1)CCO2 | 5.22
18 | Cc1ccccc1CSc1nc(N)cc(N2CCOC(C(N)=O)C2)n1 (stereo not drawn) | 5.27
19 | COc1nc2cc(C)ccc2cc1CN(C)Cc1n[nH]c2c1CCCC2 | 4.03
20 | c1cc(-c2nn3c(CN4CCOCC4)nnc3s2)ccn1 | 11
21 | O=C(Cc1ccccn1)NCC1OCCc2cn(CC3CC3)nc21 (stereo not drawn) | 7.51
22 | O=C(c1cnc(O)cn1)N1CCC(CN2CCOCC2)CC1 | 9.49
23 | CN(CCCc1cnn(C)c1)C(=O)C1CCN(C(=O)C2CCC2)CC1 | -11.6
24 | O=C(NCc1nnc2ccccn12)N1CCOC(c2cccs2)C1 (stereo not drawn) | 1.64

Row | Compound | cytotoxicity at 10 µM [%]
25 | O=c1[nH]c(-c2ccncc2)ncc1-c1ccnc(NC2CC2)n1 | -11.7
26 | CC(C)CO[C@H]1CN(S(=O)(=O)c2cn(C)cn2)[C@@H]2CCCO[C@H]12 | -148
27 | O=C(CCC(=O)N1CCNC(=O)C1c1cccc(F)c1)NC1CCCC1 (stereo not drawn) | 2.68
28 | CCc1cc(N(C)Cc2nonc2C)nc(N2CCOCC2)n1 | -8.07
29 | Cn1nnc2c1CCN(S(C)(=O)=O)C2COCc1ccccc1 (stereo not drawn) | -100
30 | Cc1ccc(CC(=O)NCCCNS(C)(=O)=O)cc1 | 3.1
31 | Cc1cccc(OCCC(=O)N(C)CC(C)C#N)c1C (stereo not drawn) | -0.555
32 | CCCc1nnc(N2CCN(c3ccccc3OCC)CC2)o1 | 3.88
33 | COc1cc(CN2CCN(c3cccc(OC)c3)C(=O)C2)cc(OC)c1 | -11.7
34 | CN(C)C(=O)CCS(=O)(=O)Cc1ccn(-c2cccc(F)c2)n1 | -5.71
35 | CC(C)Cn1c(=O)[nH]c2cn(-c3ccc(F)cc3)c(=O)n21 | 8.2
36 | Cc1nc2c(c(NCC(O)C(F)(F)F)n1)CCNCC2 (stereo not drawn) | 5.37
37 | CCNc1nc(C)c(C(=O)N(C)Cc2nc(CC)no2)s1 | -6.02
38 | Cn1cccc(NC(=O)NCc2cccc(CO)c2)c1=O | -55.5
39 | COCCN1CCC(CNC(=O)C2(c3cccc(C)c3)CC2)C1 (stereo not drawn) | -4.28
40 | CC(C)c1noc(CCNC(=O)N2CCC(O)(C(F)(F)F)C2)n1 (stereo not drawn) | 9.74
41 | Cc1ccc2c(c1)c(Sc1ccccc1)c(CC(=O)O)n2C | 3.56
42 | Cc1cc(NC(=O)c2nc(N3CCCC3)ncc2Cl)ccc1Br | -7.2
43 | CC(=O)c1cccc(-n2nc(C(C)=O)c(C(C)=O)c2C)c1 | 4.45
44 | O=C(c1cnccn1)N1CCC(Cc2cnc3[nH]ccc3c2)CC1 | -18.6
45 | Cc1nn(C)c2cnn(Cc3ccc(C(=O)NC4CC4)o3)c12 | 9.43
46 | CC(C)c1noc(C(C)N2CCN(c3ccc(C#N)cn3)CC2)n1 (stereo not drawn) | -2.57
47 | CN(C)CC(=O)N1CCN(c2cc(N3CCCC3CO)ncn2)CC1 (stereo not drawn) | -4.19
48 | Cc1c(COC(C)C)cccc1NC(=O)N1CC[C@H](O)C1 | -11
